Measurements reported in publication PMC12423902 (ACS Omega, 2025).
Where two headings read alike, the source gives them in different places. One block for each molecule: values may come before it.

Tests used:
FASN [1] = molecular target: T1, FASN (Gallus gallus, UniProt P12276); details: read-out: IC50, FASN inhibition; literature value; ref number not given; cited from earlier work
FASN [2] = molecular target: T1, FASN; assay: FASN overall reaction inhibition; type: biochemical, chicken
Procedure, shortened: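 Overall reaction of purified chicken liver FASN at 37 °C, read as initial rate of NADPH absorbance loss at 340 nm. The test compound was added before the last substrate, which started the reaction; DMSO was below 0.5% (v/v). Relative activity was Ai/A0 × 100%. IC50 came from a plot of relative activity versus concentration. Single-point data at 10.0 μM are mean ± SD, n = 3 independent experiments.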

[3] = ref number not given, cited from earlier work
[4] = test system: intracellular TG content in breast cancer cells (MDA-MB-231, MCF-7); assay: triglyceride; type: cell-based, human; details: 24 h, p < 0.001
[5] = molecular target: FASN KR domain (β-ketoacyl reduction) (Gallus gallus, UniProt P12276); assay: β-ketoacyl reduction partial reaction of FASN; type: biochemical, chicken; details: 10.0 μM phloretin
Sequence of FASN KR domain (β-ketoacyl reduction) (P12276 2-2512 limits assumed): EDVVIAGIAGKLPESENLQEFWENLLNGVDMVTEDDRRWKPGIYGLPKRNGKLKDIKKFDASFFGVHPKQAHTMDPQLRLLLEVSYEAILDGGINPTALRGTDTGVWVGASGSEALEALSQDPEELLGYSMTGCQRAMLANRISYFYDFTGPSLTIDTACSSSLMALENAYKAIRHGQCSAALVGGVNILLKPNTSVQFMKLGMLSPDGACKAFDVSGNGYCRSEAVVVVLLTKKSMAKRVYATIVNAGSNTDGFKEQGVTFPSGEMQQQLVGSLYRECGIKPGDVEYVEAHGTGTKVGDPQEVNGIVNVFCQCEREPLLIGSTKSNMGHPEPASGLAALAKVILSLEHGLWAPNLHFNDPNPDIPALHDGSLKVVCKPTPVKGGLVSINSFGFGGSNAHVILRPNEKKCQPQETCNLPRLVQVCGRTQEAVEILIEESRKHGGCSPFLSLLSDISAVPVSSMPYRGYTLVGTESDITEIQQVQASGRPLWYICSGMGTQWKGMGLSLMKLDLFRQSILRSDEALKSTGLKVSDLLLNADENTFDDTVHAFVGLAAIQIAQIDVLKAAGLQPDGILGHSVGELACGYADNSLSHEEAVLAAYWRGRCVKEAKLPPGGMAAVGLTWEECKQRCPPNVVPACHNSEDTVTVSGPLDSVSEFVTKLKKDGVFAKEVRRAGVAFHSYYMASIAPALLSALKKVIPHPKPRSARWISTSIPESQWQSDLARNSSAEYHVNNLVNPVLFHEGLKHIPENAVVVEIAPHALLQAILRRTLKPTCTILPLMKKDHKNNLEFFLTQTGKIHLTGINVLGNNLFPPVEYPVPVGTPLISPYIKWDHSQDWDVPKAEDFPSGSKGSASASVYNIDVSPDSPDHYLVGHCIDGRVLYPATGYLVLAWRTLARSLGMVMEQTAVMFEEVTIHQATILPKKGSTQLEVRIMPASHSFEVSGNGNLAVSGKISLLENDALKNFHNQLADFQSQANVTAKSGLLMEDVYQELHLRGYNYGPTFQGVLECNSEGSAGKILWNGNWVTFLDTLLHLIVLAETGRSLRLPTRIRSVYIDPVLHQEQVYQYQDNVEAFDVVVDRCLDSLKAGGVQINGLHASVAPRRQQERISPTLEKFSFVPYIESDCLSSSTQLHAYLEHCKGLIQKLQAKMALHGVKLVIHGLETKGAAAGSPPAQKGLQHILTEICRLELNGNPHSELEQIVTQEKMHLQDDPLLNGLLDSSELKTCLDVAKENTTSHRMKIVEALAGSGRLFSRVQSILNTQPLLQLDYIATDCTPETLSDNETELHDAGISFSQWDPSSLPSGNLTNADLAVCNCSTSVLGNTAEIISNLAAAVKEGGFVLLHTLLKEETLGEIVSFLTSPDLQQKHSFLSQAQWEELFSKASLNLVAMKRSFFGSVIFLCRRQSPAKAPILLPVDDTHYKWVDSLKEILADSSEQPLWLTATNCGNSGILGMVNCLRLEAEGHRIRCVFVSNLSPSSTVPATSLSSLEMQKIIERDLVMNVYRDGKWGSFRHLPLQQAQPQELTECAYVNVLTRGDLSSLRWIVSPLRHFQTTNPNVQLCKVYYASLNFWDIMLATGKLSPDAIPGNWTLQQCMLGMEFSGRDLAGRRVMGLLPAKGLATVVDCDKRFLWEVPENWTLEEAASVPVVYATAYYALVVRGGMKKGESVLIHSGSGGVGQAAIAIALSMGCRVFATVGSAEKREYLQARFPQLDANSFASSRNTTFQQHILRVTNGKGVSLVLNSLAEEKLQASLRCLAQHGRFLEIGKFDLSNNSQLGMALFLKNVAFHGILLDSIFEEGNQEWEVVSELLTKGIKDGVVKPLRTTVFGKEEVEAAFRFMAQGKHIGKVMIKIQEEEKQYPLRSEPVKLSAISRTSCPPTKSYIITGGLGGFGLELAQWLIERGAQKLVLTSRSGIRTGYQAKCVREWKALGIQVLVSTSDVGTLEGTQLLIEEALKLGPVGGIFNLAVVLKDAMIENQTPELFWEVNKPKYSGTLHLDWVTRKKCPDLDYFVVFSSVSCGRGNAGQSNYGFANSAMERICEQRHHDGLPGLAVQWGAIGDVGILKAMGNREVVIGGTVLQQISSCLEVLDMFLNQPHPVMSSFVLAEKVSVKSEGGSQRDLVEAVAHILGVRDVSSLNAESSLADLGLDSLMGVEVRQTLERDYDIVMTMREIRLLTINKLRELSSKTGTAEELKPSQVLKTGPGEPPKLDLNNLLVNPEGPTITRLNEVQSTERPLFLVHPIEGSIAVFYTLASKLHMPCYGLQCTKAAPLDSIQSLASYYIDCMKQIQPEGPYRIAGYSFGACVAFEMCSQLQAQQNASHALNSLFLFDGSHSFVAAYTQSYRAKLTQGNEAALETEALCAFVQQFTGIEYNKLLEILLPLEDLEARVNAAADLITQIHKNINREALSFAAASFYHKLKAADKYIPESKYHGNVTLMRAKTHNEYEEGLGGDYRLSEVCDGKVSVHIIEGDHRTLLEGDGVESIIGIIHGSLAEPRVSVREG
Procedure, shortened: (§1)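 Chicken liver FASN was purified by two-step ammonium sulfate precipitation, DEAE-cellulose and Blue-Sepharose chromatography, and stored at −70 °C. Partial reactions (β-ketoacyl reduction, enoyl reduction, AcAc-CoA reduction) were run at 37 °C after 10 min equilibration. The test compound was at 10.0 μM, with DMSO below 0.5% (v/v). Initial velocity came from the NADPH decrease at 340 nm. Relative activity was Ai/A0 × 100%, given as mean ± SD of three independent experiments.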

MDA-MB-231 = assay: cell viability assay; type: cell-based; details: Homo sapiens, MDA-MB-231, 24 h, read-out: IC50, cell viability
Procedure, shortened: (§2)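 Cells were grown in DMEM with 10% FBS at 37 °C and 5% CO2. They were seeded at 1 × 10^6 cells/mL and allowed to attach overnight before treatment. Medium was then replaced with drug-free medium containing CCK-8 reagent, incubated 1 h at 37 °C, and read at 450 nm. Six replicates were run on three separate occasions.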

FASN [6] = molecular target: T1, FASN; assay: enzyme kinetics study; type: biochemical, chicken; details: for Ki: Inhibition constant K is
Procedure, shortened: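 Purified chicken FASN, overall reaction at 340 nm (NADPH). One substrate was varied with the others fixed. Ac-CoA varied with Mal-CoA 10 μM and NADPH 35 μM, test compound 0–5.86 μM. Mal-CoA varied with Ac-CoA 3 μM and NADPH 35 μM, test compound 0–6.88 μM. NADPH varied with Ac-CoA 3 μM and Mal-CoA 10 μM, test compound 0–9.12 μM. Lineweaver–Burk plots; Kis/Kii from secondary plots; points are means of 2–5 experiments.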

[7] = molecular target: FASN ER domain (enoyl reduction) (Gallus gallus, UniProt P12276); assay: enoyl reduction partial reaction of FASN; type: biochemical, chicken; details: 10.0 μM phloretin
Sequence of FASN ER domain (enoyl reduction) (P12276 2-2512 limits assumed): as above
Procedure, shortened: as §1

MCF-7 = assay: cell viability assay; type: cell-based; details: Homo sapiens, MCF7, 24 h, read-out: IC50, cell viability
Procedure, shortened: as §2

[8] = molecular target: FASN (MAT, KR, DH, ER domains and ACP; AcAc-CoA reaction) (Gallus gallus, UniProt P12276); assay: AcAc-CoA reduction reaction of FASN; type: biochemical, chicken; details: 10.0 μM phloretin
Procedure, shortened: as §1

[9] = test system: FASN expression in MDA-MB-231 and MCF-7 cells; assay: Western blot analysis of FASN expression in breast cancer cells; type: cell-based, human; details: 60–90 μM, 24 h, both cell lines
Procedure, shortened: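 Cells in DMEM/10% FBS were treated 24 h with test compound, washed with PBS, lysed in RIPA and sonicated. Protein was measured by BCA, and 20 μg per lane was run on 8% SDS-PAGE and transferred to PVDF. Membranes were blocked in 5% milk, probed overnight at 4 °C with rabbit monoclonal anti-FASN and anti-β-actin, then an HRP anti-rabbit secondary. Detection was by ECL, with densitometry normalized to β-actin; mean ± SD, n = 3.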

FASN [10] = molecular target: T1, FASN; assay: time-dependent; type: biochemical, chicken
Procedure, shortened: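 FASN was incubated at 25 °C with various test compound concentrations. Aliquots taken at set intervals were assayed for residual overall activity. kobs came from ln(At/A0) = −kobs·t. For substrate protection, Ac-CoA, Mal-CoA or NADPH (10 μM each) was present during inactivation, compared with no substrate. In a separate series, FASN (0.60 μM) was preincubated with 6.6 μM test compound plus rising Ac-CoA, and 1/kobs was plotted against Ac-CoA.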

FASN KR domain = FASN KR domain (Gallus gallus, UniProt P12276); assay: time-dependent inhibition of the KR domain; type: biochemical, chicken
Sequence of FASN KR domain (P12276 2-2512 limits assumed): as above

[11] = molecular target: intracellular FASN in breast cancer cells (MDA-MB-231, MCF-7) (Homo sapiens, UniProt P49327); assay: intracellular FASN activity assay; type: cell-based
Sequence of intracellular FASN in breast cancer cells (MDA-MB-231, MCF-7) (P49327 whole entry): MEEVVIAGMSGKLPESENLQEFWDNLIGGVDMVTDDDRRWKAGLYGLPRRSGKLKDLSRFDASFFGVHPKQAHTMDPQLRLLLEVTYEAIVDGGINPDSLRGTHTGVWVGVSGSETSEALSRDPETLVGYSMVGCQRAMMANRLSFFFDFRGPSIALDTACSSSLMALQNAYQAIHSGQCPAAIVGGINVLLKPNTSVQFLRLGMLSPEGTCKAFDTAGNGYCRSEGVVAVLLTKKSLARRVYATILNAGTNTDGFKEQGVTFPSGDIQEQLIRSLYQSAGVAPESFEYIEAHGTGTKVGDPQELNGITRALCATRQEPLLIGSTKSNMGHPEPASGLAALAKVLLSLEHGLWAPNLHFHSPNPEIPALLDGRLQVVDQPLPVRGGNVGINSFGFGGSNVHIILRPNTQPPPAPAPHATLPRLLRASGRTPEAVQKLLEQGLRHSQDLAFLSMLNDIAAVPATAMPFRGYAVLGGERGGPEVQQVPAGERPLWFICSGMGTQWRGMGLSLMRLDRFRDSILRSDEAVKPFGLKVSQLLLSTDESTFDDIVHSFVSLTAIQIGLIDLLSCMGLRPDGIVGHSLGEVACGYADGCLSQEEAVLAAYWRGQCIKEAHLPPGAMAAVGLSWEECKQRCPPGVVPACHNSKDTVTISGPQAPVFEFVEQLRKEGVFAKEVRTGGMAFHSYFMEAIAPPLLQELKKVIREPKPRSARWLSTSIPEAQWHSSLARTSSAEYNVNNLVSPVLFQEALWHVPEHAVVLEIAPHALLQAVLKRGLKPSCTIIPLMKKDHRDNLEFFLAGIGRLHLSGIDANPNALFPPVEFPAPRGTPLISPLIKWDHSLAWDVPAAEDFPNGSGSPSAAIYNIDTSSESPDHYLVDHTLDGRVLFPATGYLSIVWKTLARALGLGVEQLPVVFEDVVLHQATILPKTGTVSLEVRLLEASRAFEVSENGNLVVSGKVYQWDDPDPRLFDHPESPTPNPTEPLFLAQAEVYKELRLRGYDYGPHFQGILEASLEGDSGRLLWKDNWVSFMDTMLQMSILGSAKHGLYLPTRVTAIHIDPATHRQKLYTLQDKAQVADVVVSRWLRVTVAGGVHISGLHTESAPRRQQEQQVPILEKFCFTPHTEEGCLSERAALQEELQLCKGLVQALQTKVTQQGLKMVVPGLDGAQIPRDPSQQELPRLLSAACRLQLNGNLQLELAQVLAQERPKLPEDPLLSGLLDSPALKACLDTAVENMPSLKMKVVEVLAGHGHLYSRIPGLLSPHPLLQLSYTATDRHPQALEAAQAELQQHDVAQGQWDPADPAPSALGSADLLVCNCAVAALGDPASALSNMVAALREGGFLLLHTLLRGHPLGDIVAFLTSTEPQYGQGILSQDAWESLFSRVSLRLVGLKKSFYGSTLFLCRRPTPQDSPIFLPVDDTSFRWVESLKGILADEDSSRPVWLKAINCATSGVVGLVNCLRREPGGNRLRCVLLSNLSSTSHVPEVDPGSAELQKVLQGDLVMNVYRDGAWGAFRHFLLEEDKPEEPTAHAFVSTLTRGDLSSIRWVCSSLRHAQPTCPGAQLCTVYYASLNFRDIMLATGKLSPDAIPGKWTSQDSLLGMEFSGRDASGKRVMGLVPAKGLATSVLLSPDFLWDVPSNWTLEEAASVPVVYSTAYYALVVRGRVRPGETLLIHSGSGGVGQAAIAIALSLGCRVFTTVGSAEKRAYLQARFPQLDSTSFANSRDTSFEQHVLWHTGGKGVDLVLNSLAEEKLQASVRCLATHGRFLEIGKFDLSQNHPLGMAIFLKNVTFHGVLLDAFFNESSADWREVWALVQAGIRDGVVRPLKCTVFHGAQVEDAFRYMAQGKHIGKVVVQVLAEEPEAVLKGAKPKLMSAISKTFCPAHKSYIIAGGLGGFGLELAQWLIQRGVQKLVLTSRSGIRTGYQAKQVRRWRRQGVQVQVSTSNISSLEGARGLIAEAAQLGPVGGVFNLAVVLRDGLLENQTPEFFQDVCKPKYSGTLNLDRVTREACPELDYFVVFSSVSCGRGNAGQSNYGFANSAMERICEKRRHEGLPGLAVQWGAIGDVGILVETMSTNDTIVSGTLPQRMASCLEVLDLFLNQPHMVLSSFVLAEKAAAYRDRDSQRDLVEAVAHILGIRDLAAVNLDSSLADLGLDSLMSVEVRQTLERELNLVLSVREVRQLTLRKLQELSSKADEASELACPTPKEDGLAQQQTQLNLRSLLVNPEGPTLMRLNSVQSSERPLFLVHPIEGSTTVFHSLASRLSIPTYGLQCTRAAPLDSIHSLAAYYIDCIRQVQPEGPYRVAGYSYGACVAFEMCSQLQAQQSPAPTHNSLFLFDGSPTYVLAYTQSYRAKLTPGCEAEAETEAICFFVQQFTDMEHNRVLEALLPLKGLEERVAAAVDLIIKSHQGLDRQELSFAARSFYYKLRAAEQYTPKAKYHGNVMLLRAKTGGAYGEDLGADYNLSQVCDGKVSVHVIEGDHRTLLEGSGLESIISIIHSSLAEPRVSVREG
Procedure, shortened: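 After 24 h exposure, cells were trypsinized, washed three times and resuspended in cold PBS. They were sonicated at 4 °C and spun at 12,000 g for 15 min at 4 °C. Supernatant was assayed in 25 mM K-phosphate (pH 7.0) with 0.25 mM EDTA, 0.25 mM DTT, 30 μM Ac-CoA and 350 μM NADPH. Background A340 was read for 60 s, then Mal-CoA was added and FAS-dependent NADPH oxidation read for 60 s more. Mean ± SD, n = 3; ANOVA with Tukey.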

T1 sequence (P12276 2-2512 limits assumed): as the sequence (P12276 2-2512 limits assumed) above

- IC50 (FASN [2]; read-out: IC50, FASN overall reaction activity, chicken liver FASN, 37 °C): 50.5 ± 0.75 µM
SMILES: O=C(O[C@@H]1Cc2c(O)cc(O)cc2O[C@@H]1c1cc(O)c(O)c(O)c1)c1cc(O)c(O)c(O)c1 [EGCG, epigallocatechin gallate, reference compound]
- IC50 (FASN [1]): 52 µM

SMILES: C/C=C/C/C=C/CCC(=O)[C@H]1O[C@H]1C(N)=O [cerulenin]
- IC50 (FASN [1]): 89 µM

- β-ketoacyl reduction activity suppressed [5]: 3.5%
- IC50 (MDA-MB-231): 81.4 µM
- IC50 (FASN [2]): 4.9 ± 0.66 µM
- inhibition at 10 µM (FASN [2]; read-out: inhibition of overall FASN activity): 81%
- Ki (FASN [6]; substrate Ac-CoA): 3.46 µM
- Ki (FASN [6]; substrate Mal-CoA): 5.69 µM
- Inhibitory manner (FASN [6]; substrate Ac-CoA varied, Mal-CoA 10 μM, NADPH 35 μM): Competitive
- Inhibitory manner (FASN [6]; substrate Mal-CoA varied, Ac-CoA 3 μM, NADPH 35 μM): Mixed competitive and noncompetitive
- Inhibition constant K ii (FASN [6]; substrate Mal-CoA, enzyme–substrate complex): 9.41 µM
- Inhibition constant K ii (FASN [6]; substrate NADPH): 1.80 µM
- Inhibitory manner (FASN [6]; substrate NADPH varied, Ac-CoA 3 μM, Mal-CoA 10 μM): Uncompetitive
- enoyl reduction activity suppressed [7]: 4.8%
- IC50 (MCF-7): 101 µM
- AcAc-CoA reaction activity remained [8]: 91.2%
- decrease of k obs by preincubation with Mal-CoA or NADPH (FASN [10]; Mal-CoA (10 μM) or NADPH (10 μM) vs no substrate): 5–10%
- k obs, FASN inactivation without any substrate (FASN [10]; control, same conditions without substrate): 0.070 min^–1
- k obs, overall reaction activity of FASN (FASN [10]; phloretin 2 mg/mL, incubated at 25 °C): 0.0264 min^–1
- k obs, FASN inactivation with Ac-CoA (FASN [10]; with Ac-CoA (10 μM)): 0.025 min^–1
- k obs, FASN inactivation with Mal-CoA (FASN [10]; with Mal-CoA (10 μM)): 0.067 min^–1
- k obs, FASN inactivation with NADPH (FASN [10]; with NADPH (10 μM)): 0.064 min^–1
- lowest concentration with significant inhibition of intracellular FASN activity ([11]; p < 0.01, 24 h, breast cancer cells): 30 µM
- inhibition at 90 µM ([11]; read-out: maximal inhibition of intracellular FASN enzymatic activity): > 50%
SMILES: O=C(CCc1ccc(O)cc1)c1c(O)cc(O)cc1O [phloretin, β-(4-hydroxyphenyl)-2,4,6-trihydroxypropiophenone]
- time of Cmax postdose ([3]; Sprague–Dawley rats, single 100 mg/kg dose): 15 min
- Cmax ([3]; oral doses of 200 and 300 mg/kg): < 10 µM
- oral bioavailability ([3]; rats, oral and intravenous routes): 8.676%
- cellular TG levels [4]: marked concentration-dependent reduction
- FASN protein content [9]: significantly decreased
- time-dependent inhibition of KR domain (FASN KR domain): no time-dependent inhibition was observed
